43 compounds from ChEMBL document CHEMBL1128510, “Potent inhibitors of acyl-CoA:cholesterol acyltransferase. Structure-activity relationships of novel N-(4-oxochroman-8-yl)amides” (J Med Chem, 1995) can be followed below.

A short description of assay [1]: Inhibition of rabbit small-intestinal Acyl coenzyme A:cholesterol acyltransferase 1. Also on record: species or system Oryctolagus cuniculus. The gist of the method:
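Source: intestinal mucosa microsomes from cholesterol-fed Japanese white rabbits. Mucosa homogenized in 40 mM phosphate pH 7.4 with 30 mM EDTA, 50 mM KCl and 0.1 M sucrose; spun 10000g for 30 min, then 105000g for 1 h, at 4 °C.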

The test system of assay [2] is Rattus norvegicus. Nature of the assay: Serum total cholesterol-lowering activity in the cholesterol-fed rats expressed as the ratio of the observed reduction to the difference between the control and normal levels 100 (10 mg/kg po). The assay is classed as functional. The gist of the method:
(§1)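 Male Wistar rats (8–9 weeks, 200 g, n = 6/group) on normal chow for 7 days, then a 2% cholesterol/1% cholic acid/12% coconut oil diet for 3 days. Compound in 0.5% methyl cellulose given orally once daily for 3 days at the listed dose; controls got vehicle. After a 16 h fast, aortic blood taken; serum cholesterol measured enzymatically. % change = (A−B)/(B−C)×100, with B = control and C = normal-diet rats.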

In assay [3] the test system is Rattus norvegicus. Kind of assay: Serum total cholesterol-lowering activity in the cholesterol-fed rat expressed as the ratio of the observed reduction to the difference between the control and normal levels 100 (0.3 mg/kg, po). Type of assay: functional. Summed up: as §1
In assay [4] the test system is Rattus norvegicus. Nature of the assay: Serum total cholesterol-lowering activity in the cholesterol-fed rat expressed as the ratio of the observed reduction to the difference between the control and normal levels 100 (0.1 mg/kg po). The assay is classed as functional. Summed up: as §1
The species entered for assay [5] is Rattus norvegicus. Kind of assay: IC50 is the concentration that inhibits 50% of the enzyme activity was evaluated by measuring the ability to inhibit acetyl-LDL-induced cholesteryl ester accumulation in rat peritoneal macrophages. The assay is classed as functional. The gist of the method:
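Peritoneal macrophages from nonstimulated male Wistar rats (250–300 g), 3 × 10^6 per dish in 10% FBS-DMEM, adhered 2 h at 37 °C in 5% CO2. Washed in 3% BSA-DMEM, then incubated 16 h with 25 µg/mL acetylated human LDL, [14C]oleate-BSA and compound. Lipids extracted in hexane–2-propanol with [3H]cholesteryl oleate recovery standard. Cholesteryl oleate isolated by TLC and counted; IC50 determined for ester accumulation.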

Assay [6] in a line: Ability to inhibit rabbit liver Acyl coenzyme A:cholesterol acyltransferase 1. Also on record: species or system Oryctolagus cuniculus. The gist of the method:
(§2)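 Liver microsomes from Japanese white rabbits, prepared in 0.154 M phosphate buffer pH 7.4 with 40 mM NaF. Assay mix: 36 μM BSA, 2 mM DTT, 0.5 mg/mL microsomes, sonicated liposomes (PC:PS:cholesterol 3:1:8, 8 mg/mL cholesterol). Compound added as 1% (v/v) DMSO solution, preincubated 3 min at 37 °C. Reaction started with 43 μM [14C]oleoyl-CoA, 10 min at 37 °C. Cholesteryl oleate radioactivity measured; IC50 determined.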

For assay [7], the system named is Rattus norvegicus. Nature of the assay: Serum total cholesterol-lowering activity in the cholesterol-fed rats expressed as the ratio of the observed reduction to the difference between the control and normal levels 100 (3 mg/kg po). The assay is classed as functional. The gist of the method: as §1
Assay [8] deals with Rattus norvegicus. Nature of the assay: Serum total cholesterol-lowering activity in the cholesterol-fed rats expressed as the ratio of the observed reduction to the difference between the control and normal levels 100. (0.3 mg/kg, po). Type of assay: functional. The gist of the method: as §1
The nature of assay [9]: Ability to inhibit rabbit liver Acyl coenzyme A:cholesterol acyltransferase 1. Also on record: species or system Oryctolagus cuniculus. The gist of the method: as §2
Assay [10] relates to Rattus norvegicus. Kind of assay: Serum total cholesterol-lowering activity in the cholesterol-fed rats expressed as the ratio of the observed reduction to the difference between the control and normal levels 100 (0.1 mg/kg po). The assay is classed as functional. The following applies: in the assay text read “1 mg/kg po” for “0.1 mg/kg po”. Summed up:
as §1

The subject of assay [11] is Rattus norvegicus. Kind of assay: Serum total cholesterol-lowering activity in the cholesterol-fed rats expressed as the ratio of the observed reduction to the difference between the control and normal levels 100 (0.3 mg/kg po). Type of assay: functional. Summed up: as §1
The test system of assay [12] is Rattus norvegicus. Kind of assay: Serum total cholesterol-lowering activity in the cholesterol-fed rat expressed as the ratio of the observed reduction to the difference between the control and normal levels 100 (3 mg/kg po). The assay is classed as functional. Summed up:
as §1

Bounds are passed on as bounds.

The term IC50 denotes the concentration at which inhibition is half-maximal. Compound `CCCCCCCCCCCCC(C)(C)C(=O)Nc1c(OC)ccc2c1OCCC2=O` showed an IC50 in [1] of 7.5 nM.
Same read-out and setting: next, `Cc1cc(C)c2c(c1NC(=O)C(C)(C)CCCCCOc1ccc(Cl)cc1)OCCC2=O`: 400 nM.
Take `Cc1ccc2c(c1NC(=O)C(C)(C)CCCCCOc1ccc(Cl)cc1)OCCC2=O`: the Change in assay [2] is given as -53%. For the same compound, the midpoint of inhibition in [1], the IC50, lay at 470 nM.
On to `CCCCCCCCCCOc1ccc2c(c1NC(=O)C(C)(C)CCCCCCOc1ccc(Cl)cc1)OCCC2=O`, for which the IC50 in [1] came to 140 nM.
In the case of `CCCCCCCCCCC(C)(C)C(=O)Nc1c(Cl)ccc2c1OCCC2=O`, the IC50 in assay [1] came out at 150 nM.
On the same count and under the same terms, next, `COc1ccc2c(c1NC(=O)C(C)(C)CCCCCCOCC(C)C)OCCC2=O`: 26 nM; `Cc1ccc2c(c1NC(=O)c1ccccc1)OCCC2=O`: more than 1000 nM; `CCCCCCCCCCC1(C(=O)Nc2c(C)ccc3c2OCCC3=O)CCCC1`: 170 nM.
Same read-out and setting: next, `COc1ccc2c(c1NC(=O)C(C)(C)CCCc1ccc(CC(C)C)cc1)OCCC2=O`: 17 nM; `CCCCCCCCCCC(C)(C)C(=O)Nc1c(OC)ccc2c(=O)ccoc12`: 77 nM.
Consider `CCCCCCCCCCC(C)(C)C(=O)Nc1c(OC)ccc2c1OCCC2=O`, for which the Change in assay [3] is -66%; in assay [4], -61%. The IC50 was found to be 160 nM in assay [5], 13 nM in assay [1] and 16 nM in assay [6].
In turn, `COc1ccc2c(c1NC(=O)C(C)(C)CCCCCCc1ccccc1)OCCC2=O` gave a 50% inhibitory concentration (IC50) in assay [1] of 44 nM. That is a double-digit nanomolar value.
On the same count and under the same terms, next, `Cc1ccc2c(=O)ccoc2c1NC(=O)C(C)(C)CCCCCOc1ccc(Cl)cc1`: more than 500 nM; `CCCCCCCCCCC(C)(C)C(=O)Nc1c(OC)ccc2c1OCCC2`: 180 nM; `CCCCCCCCCCOc1cc(C)c(C(=O)Nc2c(OC)ccc3c2OCCC3=O)c(C)c1`: more than 200 nM.
With `CCCCCCCCCCC(C)(C)C(=O)Nc1c(OC)ccc2c(=O)cc(CC)oc12`, the IC50 in assay [1] worked out at 780 nM.
Take `CCCCCCOc1ccc(CCCC(C)(C)C(=O)Nc2c(OC)ccc3c2OCCC3=O)cc1`: the concentration for half-maximal inhibition (IC50) in [1] is 16 nM. Also, the Change in assay [7] is -65%.
With `CCCCCCCCCCC(C)(C)C(=O)Nc1c(C)ccc2c1OCCC2=O`, in assay [1], 210 nM corresponded to half-maximal inhibition (IC50).
With `COc1ccc2c(c1NC(=O)c1ccc(OCCCCCCOc3ccc(Cl)cc3)cc1)OCCC2=O`, the IC50 in [5] was determined as 220 nM; in [1] it was 26 nM; in assay [9] it was 59 nM. Also, the Change is reported as -79% in assay [7] and -56% in assay [8].
In [1], `COc1ccc(C(=O)Nc2c(C)ccc3c2OCCC3=O)cc1` had a half-maximal inhibitory concentration (IC50) of more than 1000 nM.
For `CC(C)(C)C(=O)Nc1c(OCCCCCCc2ccccc2)ccc2c1OCCC2=O`, the half-maximal inhibitory concentration (IC50) in assay [1] came out at 24 nM.
In turn, `COc1ccc2c(c1NC(=O)c1ccc(OCCCCCCOCC(C)C)cc1)OCCC2=O` showed a concentration for half-maximal inhibition (IC50) in [1] of 40 nM.
Still for that read-out and setting: the figure for `Cc1ccc2c(c1NC(=O)C(C)(C)Cc1ccccc1)OCCC2=O` is more than 1000 nM.
On the same count and under the same terms, next, `CCCCCCCCCCC(C)(C)C(=O)Nc1c2c(cc([N+](=O)[O-])c1OC)C(=O)CCO2`: 34 nM; `CCCOCCCCCCC(C)(C)C(=O)Nc1c(OC)ccc2c1OCCC2=O`: 30 nM.
For `COc1ccc2c(c1NC(=O)C(C)(C)CCCCCCOc1ccc(Cl)cc1)C(=O)CCO2`, the half-maximal inhibitory concentration (IC50) in assay [1] is 180 nM.
Regarding `CCCCCCCCCCOc1ccc2c(c1NC(=O)C(C)(C)CCCCCCCCCC)OCCC2=O`, the concentration for half-maximal inhibition (IC50) in assay [1] is 850 nM. Against the preceding compound, the IC50 is about 4.7-fold higher.
On the same count and under the same terms, the figure for `CCCCCCCCCCOc1ccc(C(=O)Nc2c(OC)ccc3c2OCCC3=O)cc1` is 12 nM; for `CCCCCCCCCCC(C)(C)C(=O)Nc1c2c(cc(N(C)C)c1OC)C(=O)CCO2` it is more than 200 nM; for `CCCCCCCCCCOc1ccc(C(=O)Nc2c(OCCCCCCCCCC)ccc3c2OCCC3=O)cc1` it is more than 100 nM.
Take `CCCc1ccc(CCCC(C)(C)C(=O)Nc2c(OC)ccc3c2OCCC3=O)cc1`: the Change in assay [10] is on record as -54%. This compound displayed an IC50 in assay [1] of 27 nM.
`COc1ccc2c(c1NC(=O)C(C)(C)CCCCCCOc1ccc(Cl)cc1)OCCC2=O` yielded a concentration for half-maximal inhibition (IC50) in assay [1] of 64 nM. Moreover, the Change in [11] and in [8] was -53% each time.
`COc1ccc(OCCCCOc2ccc3c(c2NC(=O)C(C)(C)C)OCCC3=O)cc1` came in with an IC50 in assay [1] of 43 nM.
Same read-out and setting: next, `CCCCCCCCCCC(C)(C)C(=O)Nc1c(OC)c(NC)cc2c1OCCC2=O`: 49 nM; `CCCCCCCCCCC1(C(=O)Nc2c(C)ccc3c2NCCC3=O)CCCC1`: 430 nM.
`Cc1ccc2c(c1NC(=O)C(C)(C)CCCCOc1ccc(Cl)cc1)OCCC2=O` displayed a 50% inhibitory concentration (IC50) in assay [1] of 510 nM.
On the same count and under the same terms, the figure for `CCCCCCCCC(C)(C)C(=O)Nc1c(OC)ccc2c1OCCC2=O` is 31 nM; for `CCCCCCCCCCC(C)(C)C(=O)Nc1c(OCCC)ccc2c1OCCC2=O` it is 14 nM.
Consider `CCCCCCCCCCOc1ccc2c(c1NC(C)=O)OCCC2=O`, for which, in assay [1], the IC50 came out at 300 nM. Compared with the last compound, the IC50 is about 21-fold higher.
In the case of `CCCCCCCCCCOc1ccc2c(c1NC(=O)C(C)(C)C)OCCC2=O`, the Change in [3] is reported as -45%. For the same compound, the IC50 stood at 130 nM in [5], 14 nM in assay [1] and 22 nM in assay [6].
Consider `CCCCCCCCCCOc1ccc2c(=O)ccoc2c1NC(=O)C(C)(C)C`, for which, in [1], the IC50 worked out at 130 nM.
Same read-out and setting: next, `CCCCCCCCCCOc1ccc2c(c1NC(=O)c1ccc(OCCCCCCOc3ccc(Cl)cc3)cc1)OCCC2=O`: 540 nM.
Regarding `CCCCCCCCCCC(C)(C)C(=O)Nc1c(OC)cc(OC)cc1OC` [CL-976], the figures for the concentration for half-maximal inhibition (IC50) in assay [5], in [1] and in assay [6] were 3800 nM, 140 nM and 149 nM, respectively. For the same compound, the Change in assay [12] is on record as -50%.
